Assay results from PMC8800165 (Antiviral Research, 2022).
Values joined by “and” are separate entries in the source; they are usually repeats but may differ in a detail not shown here. Identical values can stand only once. Like-named read-outs stand apart in the source and are kept apart here.

Legend:
HEK293T cells = test: cell toxicity assay, CCK-8 kit; type: cell-based; conditions: HEK293T, 24 h, CCK-8
How it was run: (§1)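 HEK293T cells (DMEM, 10% FBS) seeded one day before treatment. Test compound added in […] for 24 h. CCK-8 (WST-8) reagent then added for 60 min at 37 °C, 5% CO2, and A450 read. CC50 derived from viability relative to DMSO-treated cells.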

SARS-CoV-2 RdRp [1] = biological target: T1, SARS-CoV-2 RdRp (Severe acute respiratory syndrome coronavirus 2, UniProt P0DTD1); conditions: for inhibition ratio against SARS-CoV-2 RdRp: 10 μM, library screen; for TI (CC50/EC50): CC50 HEK293T / RdRp EC50
HCoV-NL63 = test: anti-coronavirus CPE inhibition assay; type: cell-based; conditions: read-out: EC50 HCoV-NL63 (CPE inhibition); LLC-MK2, MOI 0.01, 5 days, MTS
How it was run: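 LLC-MK2 cells (DMEM, 10% heat-inactivated FBS) seeded at 2 × 10^4/well for 24 h. Infected with HCoV-NL63 strain Amsterdam I at MOI 0.01 in 2% FBS medium; test compound in two-fold dilutions (0.195–50 μM) given 1 h post-infection. Incubated 5 days at 33 °C; MTS 3 h at 37 °C, A490. Means ± SD, three independent experiments.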

LLC-MK2 cells = test: toxicity after incubation for 5 days in LLC-MK2 cells; type: cell-based; conditions: read-out: Toxicity CC50 LLC-MK2
HCT-8 cells = test: toxicity after incubation for 5 days in HCT-8 cells; type: cell-based; conditions: read-out: Toxicity CC50 HCT-8; incubation for 5 days
[2] = biological target: SARS-CoV-2 RdRp in the presence of nsp14 and nsp10 (Severe acute respiratory syndrome coronavirus 2, UniProt P0DTD1); test: cell-based CoV-RdRp-Gluc system with nsp10/nsp14 proofreading function; conditions: EC50 with nsp14/nsp10 over EC50 without
HCoV-OC43 = test: anti-coronavirus CPE inhibition assay; type: cell-based; conditions: read-out: EC50 HCoV-OC43 (CPE inhibition)
How it was run: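 HCT-8 cells (DMEM, 10% heat-inactivated FBS) seeded at 2 × 10^4/well for 24 h. Infected with HCoV-OC43 strain VR-1558 at MOI 0.1 in 2% FBS medium; two-fold serial dilutions of test compound (0.195–50 μM) added 1 h post-infection. Incubated 5 days at 33 °C, then MTS 3 h at 37 °C, A490. Means ± SD, three independent experiments.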

[3] = cell toxicity assay, CCK-8 kit; type: cell-based; conditions: human, HEK293T cells
How it was run: as §1

[4] = toxicity after incubation for 5 days in HCT-8 cells; type: cell-based; conditions: human, HCT-8 cells
SARS-CoV-2 RdRp [5] = biological target: T1, SARS-CoV-2 RdRp; test: Bio layer interferometry binding assay; conditions: data not shown
SARS-CoV-2 RdRp [6] = biological target: T1, SARS-CoV-2 RdRp; test: CoV-Gluc plus- and minus-strand RNA by real-time qRT-PCR; type: cell-based; conditions: HEK293T, 2 μM or 10 μM, 24 h
[7] = Betacoronavirus 1, OC43, HCT-8, 120 h

| SMILES | CC50 (HEK293T cells) | inhibition ratio against SARS-CoV-2 RdRp (SARS-CoV-2 RdRp [1]) | EC50 (HCoV-NL63) | CC50 (LLC-MK2 cells) | CC50 (HCT-8 cells) | Ratio (12 + 14/12) [2] | EC50 (HCoV-OC43; HCT-8, MOI 0.1, 5 days, MTS) | CC50 at 24 h [3] | TI (CC50/EC50) (SARS-CoV-2 RdRp [1]) | CC50 at 5 days [4] | EC50 (HCoV-OC43; [7]) | binding activity upon SARS-CoV-2 RdRp (SARS-CoV-2 RdRp [5]) | levels of plus-strand and minus-strand Gluc RNA (SARS-CoV-2 RdRp [6]) |
| --- | --- | --- | --- | --- | --- | --- | --- | --- | --- | --- | --- | --- | --- |
| Nc1nc2c(ncn2[C@H]2C[C@H](O)[C@@H](CO)O2)c(=S)[nH]1 [6-Thio-dG, 6-Thio-20-Deoxyguanosine] | > 100 µM | 75.19% and > 75% | 9.53 µM | 68 ± 7.03 µM | 63 ± 3.52 µM | 8.04 | 6.5 µM | – | – | – | – | – | – |
| Nc1nc(F)nc2c1ncn2[C@@H]1O[C@H](CO)[C@@H](O)[C@@H]1O [Fludarabine] | – | 88.71% and > 75% | – | – | – | 11.53 | – | 53.6 µM | 50.58 | 40.4 ± 8.16 µM | 4.56 µM | – | – |
| CCC(CC)COC(=O)[C@H](C)N[P@](=O)(OC[C@H]1O[C@@](C#N)(c2ccc3c(N)ncnn23)[C@H](O)[C@@H]1O)Oc1ccccc1 [Remdesivir] | – | – | – | – | – | – | – | > 100 µM | >93.46 | – | – | – | – |
| Nc1ncnc2c1c(I)cn2[C@@H]1O[C@H](CO)[C@@H](O)[C@H]1O [5-Iodotubercidin] | 59.5 µM | 85.69% and > 75% | 3.62 µM | 45.6 ± 5.15 µM | 46.9 ± 2.37 µM | 1.89 | 1.56 µM | – | 79.28 | – | – | did not detect the binding activity | even better than the Remdesivir |
| Nc1nc(F)nc2c1ncn2[C@@H]1O[C@H](COP(=O)(O)O)[C@@H](O)[C@@H]1O [Fludarabine Phosphate] | – | 89.78% and > 75% | – | – | – | 7.19 | – | 65.2 µM | 70.15 | 37.5 ± 1.62 µM | 3.11 µM | – | – |
